Data on 17 compounds can be found in ChEMBL document CHEMBL4368859, “Discovery of boron-containing compounds as Aβ aggregation inhibitors and antioxidants for the treatment of Alzheimer's disease” (Medchemcomm, 2018).

Calls of active or inactive are those of the source. The calls are words filed in the database; no cut-off is given here.

Assay [1] concerns the target T1, Amyloid-beta precursor protein (Homo sapiens, UniProt P05067). The assay can be described thus: Inhibition of self-induced aggregation of amyloid beta (1 to 42) (unknown origin) at 20 uM after 48 hrs by thioflavin T-based fluorescence method relative to control. The essentials: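 Aβ1-42 stock was in 1% ammonium hydroxide, diluted in 50 mM phosphate buffer (pH 7.4). Peptide (25 µM final) was incubated ± compound at 37 °C for 48 h, with peptide-free blanks. Samples were diluted in 50 mM glycine-NaOH (pH 8.0) with 5 µM ThT and read after 5 min (ex 450/em 485 nm). Inhibition = (1−IFi/IFc)×100 after background subtraction. At least three independent measurements, mean ± SD.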

The nature of assay [2]: Antioxidant activity assessed as trolox equivalents of AAPH radical scavenging activity at 20 uL preincubated for 10 mins followed by AAPH addition measured every min for 120 mins by ORAC-FL assay. In kind it is functional. The essentials:
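Test compound diluted to 10 µM in 75 mM phosphate buffer (pH 7.4). It was pre-incubated with fluorescein (70 nM final) at 37 °C, then AAPH (40 mM solution) was added. Fluorescence (ex 485/em 520 nm) was read each minute for 120 min. […] Triplicates, at least three independent runs, mean ± SD.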

In assay [3] the target is T1, Amyloid-beta precursor protein. In words: Potency index, ratio of curcumin IC50 to test compound IC50 for self-induced aggregation of amyloid beta (1 to 42) (unknown origin).
The nature of assay [4]: Metal chelating activity assessed as Cu2+-compound complex formation by measuring shift in maximum absorption wavelength at 20 uM after 30 mins by UV-Vis spectrophotometric method. The essentials:
(§1)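 UV-Vis absorption spectra were recorded for compound (20 µM final) alone or with CuSO4, FeSO4 or ZnCl2 (40 µM final) after 30 min. Medium was 20% (v/v) ethanol/buffer (20 mM HEPES, 150 mM NaCl, pH 7.4), at room temperature.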

Assay [5] can be described thus: Metal chelating activity assessed as Fe3+-compound complex formation at 20 uM after 30 mins by UV-Vis spectrophotometric method.
Assay [6] in a line: Metal chelating activity assessed as Fe2+-compound complex formation by measuring shift in maximum absorption wavelength at 20 uM after 30 mins by UV-Vis spectrophotometric method. The essentials: as §1
Assay [7] is described as follows: Metal chelating activity assessed as Zn2+-compound complex formation at 20 uM after 30 mins by UV-Vis spectrophotometric method. The essentials: as §1
The target of assay [8] is T1, Amyloid-beta precursor protein. In words: Inhibition of self-induced aggregation of amyloid beta (1 to 42) (unknown origin) after 48 hrs by thioflavin T-based fluorescence method.

T1 sequence (P05067 whole entry): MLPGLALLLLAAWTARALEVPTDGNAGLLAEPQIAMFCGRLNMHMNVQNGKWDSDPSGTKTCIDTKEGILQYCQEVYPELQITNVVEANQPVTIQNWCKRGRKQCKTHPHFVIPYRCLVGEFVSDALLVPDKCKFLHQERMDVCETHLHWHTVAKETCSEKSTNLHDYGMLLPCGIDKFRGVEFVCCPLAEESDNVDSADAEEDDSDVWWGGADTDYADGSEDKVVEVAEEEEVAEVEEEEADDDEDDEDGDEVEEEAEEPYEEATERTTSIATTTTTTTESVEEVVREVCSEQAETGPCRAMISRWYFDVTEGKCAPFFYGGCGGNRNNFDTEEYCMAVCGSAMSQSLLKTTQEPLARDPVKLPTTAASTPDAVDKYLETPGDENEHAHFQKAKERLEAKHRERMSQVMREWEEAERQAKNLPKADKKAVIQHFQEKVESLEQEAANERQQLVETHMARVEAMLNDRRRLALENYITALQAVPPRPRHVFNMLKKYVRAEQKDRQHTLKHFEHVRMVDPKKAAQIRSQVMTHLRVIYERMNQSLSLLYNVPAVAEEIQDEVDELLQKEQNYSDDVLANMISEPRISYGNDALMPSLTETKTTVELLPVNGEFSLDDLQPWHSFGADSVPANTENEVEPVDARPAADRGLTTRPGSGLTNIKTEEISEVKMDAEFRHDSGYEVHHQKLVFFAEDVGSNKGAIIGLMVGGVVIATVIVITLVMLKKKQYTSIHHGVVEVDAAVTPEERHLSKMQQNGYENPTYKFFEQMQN

The term inhibition denotes how much of the control response was suppressed. The compound `CN(C)c1ccc2c3c(ccc2c1)OB(O)C(c1cc(O)cc(O)c1)=C3` displayed an inhibition in assay [1] of 32.4%. Besides, in assay [2], the Activity (umolequiv/umol) is 5.27.

The compound `CN(C)c1ccc2c3c(ccc2c1)OB(O)C(c1ccc(O)cc1)=C3` showed an inhibition in assay [1] of 0%. For the same compound, the Activity (umolequiv/umol) in assay [2] amounted to 2.41.

By IC50 is commonly meant the concentration that inhibits the measured activity by half. A low value points to higher potency. On to `OB1Oc2ccc3ccc(O)cc3c2C=C1c1ccc(O)c(O)c1`, for which the Ratio IC50 in assay [3] is 4. The compound also came in with an inhibition in assay [1] of 82.8%. Besides, in assay [2], the Activity (umolequiv/umol) was found to be 4.55. Moreover, the Activity in assay [4] was found to be 355 nm; in assay [6], 350 nm. In addition, the outcome in assay [5] and in assay [7] was inactive. Moreover, the half-maximal inhibitory concentration (IC50) in assay [8] was 3.4 µM.

With `OB1Oc2ccc3ccccc3c2C=C1c1ccc(O)c(O)c1`, in assay [1], the inhibition was found to be 43.7%. Besides, the Activity (umolequiv/umol) in assay [2] stood at 2.7.

In the case of `Oc1ccc(/C=C/c2cc(O)cc(O)c2)cc1`, the Activity (umolequiv/umol) in assay [2] was 5.33.

Regarding `OB1Oc2ccc3cc(O)ccc3c2C=C1c1ccc(O)c(O)c1`, in assay [1], the inhibition came out at 80.5%. In addition, the Activity (umolequiv/umol) in assay [2] was determined as 4.05. This compound also returned a concentration for half-maximal inhibition (IC50) in assay [8] of 4.6 µM.

For the compound `OB1Oc2ccc3ccc(O)cc3c2C=C1c1ccc(O)cc1`, in assay [1], the inhibition is 20.5%. Besides, the Activity (umolequiv/umol) in assay [2] is 4.45.

Turning to `OB1Oc2ccc3ccccc3c2C=C1c1ccc(O)cc1`, the inhibition in assay [1] was found to be 0%. In assay [2], the Activity (umolequiv/umol) was 2.06.

`OB1Oc2ccc3cc(O)ccc3c2C=C1c1ccc(O)cc1` showed an inhibition in assay [1] of 12.3%. The Activity (umolequiv/umol) in assay [2] came to 3.94.

`CN(C)c1ccc2c3c(ccc2c1)OB(O)C(c1ccc(O)c(O)c1)=C3` gave an inhibition in assay [1] of 49.5%. Moreover, in assay [2], the Activity (umolequiv/umol) came to 4.88.

Turning to `OB1Oc2ccc(O)cc2C=C1c1ccc(O)c(O)c1`, the inhibition in assay [1] was found to be 58.8%. In assay [2], the Activity (umolequiv/umol) amounted to 4.09. Besides, the IC50 in assay [8] was 17.5 µM.

With `OB1Oc2ccc3ccc(O)cc3c2C=C1c1cc(O)cc(O)c1`, the inhibition in assay [1] came out at 78.7%. Moreover, in assay [2], the Activity (umolequiv/umol) was 5.34. In assay [8], this compound came in with an IC50 of 4.9 µM.

Take `OB1Oc2cc(O)ccc2C=C1c1cc(O)cc(O)c1`: the inhibition in assay [1] stood at 50.2%. Besides, the Activity (umolequiv/umol) in assay [2] was 4.84. The compound further registered a concentration for half-maximal inhibition (IC50) in assay [8] of 21.7 µM.

Take `COc1cc(/C=C/C(=O)O)ccc1O`: the Activity (umolequiv/umol) in assay [2] stood at 3.24.

Turning to `OB1Oc2ccc3cc(O)ccc3c2C=C1c1cc(O)cc(O)c1`, the inhibition in assay [1] turned out to be 70.3%. For the same compound, the Activity (umolequiv/umol) in assay [2] turned out to be 5.87. In assay [8], half-maximal inhibition (IC50) required 8.9 µM.

The compound `OB1Oc2ccc3ccccc3c2C=C1c1cc(O)cc(O)c1` gave an inhibition in assay [1] of 67.3%. The Activity (umolequiv/umol) in assay [2] was determined as 3. Also, the IC50 in assay [8] is 12.6 µM.

In the case of `COc1ccc(/C=C/c2cc(OC)cc(OC)c2)cc1`, the Activity (umolequiv/umol) in assay [2] was determined as 0.21.
